Here are results for 2 molecules from ChEMBL document CHEMBL1687713 (Antimicrob Agents Chemother, 2008).

Series [1] deals with Staphylococcus aureus. The experiment in a line: Antimicrobial activity against stationary phase culture of […] Staphylococcus aureus ATCC 29213 by macrodilution method. In kind it is functional. In short, it runs like this: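 Macrodilution MIC and MBC. MIC: lowest concentration inhibiting macroscopic growth. MBC: lowest concentration killing 99.9% of the initial inoculum. Log-phase cultures were used, and MBC was also determined in stationary phase. Subcultures were streaked down the plate centre and left to dry before spreading, to avoid carryover.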

The subject of series [2] is Staphylococcus aureus. Briefly: Antimicrobial activity against […] Staphylococcus aureus ATCC 29213 coverslip Wistar rat infected model assessed as bacterial load reduction at 100 mg/kg/day, ip treated for 14 days measured 24 hrs after last dose (reference value: 5.4 +/- 1 logCFU/ml). In kind it is functional. As to conditions: route intraperitoneal.

The test system of series [3] is Staphylococcus aureus. The experiment in a line: Antimicrobial activity against […] Staphylococcus aureus ATCC 29213 tissue cage Wistar rat infected model assessed as bacterial load reduction at 50 mg/kg/day, ip treated for 7 days measured 24 hrs after last dose (reference value: 6.8 +/-0.8 logCFU/ml) co-treated with 25 mg/kg rifampin, ip bid. In kind it is functional.

Series [4] relates to Staphylococcus aureus. Briefly: Antimicrobial activity against […] Staphylococcus aureus ATCC 29213 tissue cage Wistar rat infected model assessed as bacterial load reduction at 100 mg/kg/day, ip treated for 7 days measured 24 hrs after last dose (reference value: 6.8 +/-0.8 logCFU/ml). Type of series: functional. As to conditions: route intraperitoneal.
The test system of series [5] is Staphylococcus aureus. The experiment in a line: Antimicrobial activity against […] Staphylococcus aureus ATCC 29213 tissue cage Wistar rat infected model assessed as bacterial load reduction at 100 mg/kg/day, ip treated for 14 days measured 24 hrs after last dose (reference value: 7.2 +/- 0.6 logCFU/ml). In kind it is functional. As to conditions: route intraperitoneal.

Series [6] is described as follows: AUC in Escherichia coli ATCC 35218 infected Wistar rat serum at 50 mg/kg/day, ip measured on day 4. Also on record: route intraperitoneal. In kind it is ADME, organism-based.
Series [7] has as its system Staphylococcus aureus. The experiment in a line: Antimicrobial activity against […] Staphylococcus aureus ATCC 29213 coverslip Wistar rat infected model assessed as bacterial load reduction at 100 mg/kg/day, ip treated for 14 days measured 24 hrs after last dose (reference value: 5.4 +/- 1 logCFU/ml) co-treated with 25 mg/kg rifampin, ip bid. In kind it is functional.

A short description of series [8]: AUC in Escherichia coli ATCC 35218 infected Wistar rat tissue cage fluid at 100 mg/kg/day, ip measured on day 4. Also on record: route intraperitoneal. In kind it is ADME, organism-based.
Series [9] in a line: Cmax in Escherichia coli ATCC 35218 infected Wistar rat tissue cage fluid at 50 mg/kg/day, ip measured on day 4. Also on record: dose 50 mg/kg/day, route intraperitoneal. In kind it is ADME, organism-based, Interstitial fluid.
A short description of series [10]: AUC in Escherichia coli ATCC 35218 infected Wistar rat tissue cage fluid at 50 mg/kg/day, ip measured on day 4. Also on record: route intraperitoneal. In kind it is ADME, organism-based.
In series [11] the test system is Staphylococcus aureus. Briefly: Antimicrobial activity against […] Staphylococcus aureus ATCC 29213 at 2 times MIC in presence of rifampin. In kind it is functional, organism-based. An outline of the steps:
(§1)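 24-h killing curves in log phase using subinhibitory and clinically available concentrations, single drug or with rifampin. Bactericidal activity is a ≥3-log10 CFU/ml fall from the initial inoculum at 24 h.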

For series [12], the system named is Staphylococcus aureus. Briefly: Antimicrobial activity against methicillin-resistant Staphylococcus aureus ATCC 29213 tissue cage Wistar rat infected model assessed as bacterial load reduction at 50 mg/kg/day, ip treated for 7 days measured 24 hrs after last dose (reference value: 6.8 +/-0.8 logCFU/ml). Type of series: functional. As to conditions: route intraperitoneal.

Series [13] has as its system Staphylococcus aureus. Briefly: Antimicrobial activity against […] Staphylococcus aureus ATCC 29213 tissue cage Wistar rat infected model assessed as bacterial load reduction at 100 mg/kg/day, ip treated for 14 days measured 24 hrs after last dose (reference value: 7.2 +/- 0.6 logCFU/ml) co-treated with 25 mg/kg rifampin, ip bid. Type of series: functional.

Series [14] concerns Staphylococcus aureus. Briefly: Antimicrobial activity against […] Staphylococcus aureus ATCC 29213 tissue cage Wistar rat infected model assessed as bacterial load reduction at 100 mg/kg/day, ip treated for 7 days measured 24 hrs after last dose (reference value: 6.8 +/-0.8 logCFU/ml) co-treated with 25 mg/kg rifampin, ip bid. In kind it is functional.
Series [15] can be described thus: AUC in Escherichia coli ATCC 35218 infected Wistar rat serum at 100 mg/kg/day, ip measured on day 4. In kind it is ADME, organism-based. Also on record: route intraperitoneal.
Series [16] can be described thus: Cmax in Escherichia coli ATCC 35218 infected Wistar rat tissue cage fluid at 100 mg/kg/day, ip measured on day 4. Type of series: ADME, organism-based, Interstitial fluid. Also on record: dose 100 mg/kg/day, route intraperitoneal.
The nature of series [17]: AUC in Staphylococcus epidermidis ATCC 27626 infected Wistar rat tissue cage fluid at 25 mg/kg, ip measured on day 4. In kind it is ADME, organism-based. Also on record: dose 25 mg/kg, route intraperitoneal.
Series [18] is described as follows: Ratio of Cmax in Wistar rat tissue cage fluid to MIC for Staphylococcus epidermidis ATCC 27626 at 25 mg/kg, ip measured on day 4. As to conditions: route intraperitoneal. Type of series: functional.
Series [19] is described as follows: Ratio of AUC in Wistar rat tissue cage fluid to MIC for Staphylococcus epidermidis ATCC 27626 at 25 mg/kg, ip measured on day 4. Type of series: functional. As to conditions: route intraperitoneal.
Series [20] can be described thus: AUC in Staphylococcus epidermidis ATCC 27626 infected Wistar rat serum at 25 mg/kg, ip measured on day 4. In kind it is ADME, organism-based. Also on record: dose 25 mg/kg, route intraperitoneal.
In series [21] the test system is Staphylococcus aureus. The experiment in a line: Bactericidal activity against log phase culture of […] Staphylococcus aureus ATCC 29213 at 8 times MIC. In kind it is functional, organism-based. An outline of the steps:
as §1

Series [22] in a line: Cmax in Staphylococcus epidermidis ATCC 27626 infected Wistar rat tissue cage fluid at 25 mg/kg, ip measured on day 4. Type of series: ADME, organism-based. Also on record: dose 25 mg/kg, route intraperitoneal.
Series [23] has as its system Staphylococcus aureus. The experiment in a line: Antimicrobial activity against […] Staphylococcus aureus ATCC 29213 tissue cage Wistar rat infected model assessed as bacterial load reduction at 25 mg/kg, ip bid treated for 7 days measured 24 hrs after last dose (reference value: 6.8 +/-0.8 logCFU/ml). In kind it is functional. As to conditions: route intraperitoneal.

In brackets after ≈: the same amount, converted by molar mass. Activity calls are given as the source filed them. No cut-off for these calls is given here.

Usually MBC stands for the lowest tested concentration that kills the bacteria rather than only halting them. Low readings indicate more potent killing, high ones less potent killing. As a reminder, the AUC is the area under the concentration-time curve, a measure of exposure. As a reminder, the Cmax is the maximum level reached in the sampled fluid or tissue. Molecule `C[C@H]1COc2c(N3CCN(C)CC3)c(F)cc3c(=O)c(C(=O)O)cn1c23.C[C@H]1COc2c(N3CCN(C)CC3)c(F)cc3c(=O)c(C(=O)O)cn1c23.O` [LEVOFLOXACIN] showed an MBC against Staphylococcus aureus [1] of over 8 µg/mL. Also, the log10CFU/ml is 2.24 in the series with Staphylococcus aureus [2]; 6.7 in the series on Staphylococcus aureus [3]; 6.74 in the series with Staphylococcus aureus [4]; 2.9 with Staphylococcus aureus [5]; 3.36 in the series with Staphylococcus aureus [7]; 6.4 in the series with Staphylococcus aureus [12]. The values for the log10CFU/ml in the series with Staphylococcus aureus [13] and in the series on Staphylococcus aureus [14] were 3.37 and 6.74, respectively. In addition, the area under the curve (AUC) in [6] came out at 77 µg·h/mL; in series [8], 117 µg·h/mL; in [10], 68 µg·h/mL; in series [15], 106 µg·h/mL. Further, the Cmax in series [9] came to 6000 ng/mL; in series [16] it was 12000 ng/mL. Further, the inhibition entry with Staphylococcus aureus [11] is “inactive”.
Consider `CO[C@H]1/C=C/O[C@@]2(C)Oc3c(C)c(O)c4c(O)c(c(/C=N/N5CCN(C)CC5)c(O)c4c3C2=O)NC(=O)/C(C)=C\C=C\[C@H](C)[C@H](O)[C@@H](C)[C@@H](O)[C@@H](C)[C@H](OC(C)=O)[C@@H]1C` [RIFAMPIN], for which the AUC in series [17] was found to be 304 µg·h/mL; in series [20], 277 µg·h/mL. In addition, the MBC against Staphylococcus aureus [1] amounted to 4 µg/mL (≈ 4.86 µM). For the same molecule, the Ratio was 440 in series [18] and 20260 in series [19]. Further, in the series on Staphylococcus aureus [21], the outcome was Active. Also, the highest level in series [22] (Cmax) was 6600 ng/mL. Further, in the series with Staphylococcus aureus [23], the log10CFU/ml is given as 6.9.
